Experimental data as given in ChEMBL document CHEMBL4052804, “Design and synthesis of piperazine acetate podophyllotoxin ester derivatives targeting tubulin depolymerization as new anticancer agents” (Bioorg Med Chem Lett, 2017).
Calls of active or inactive are those of the source. The rule behind the calls is not given here.

Key:
[1] = test system: L02; assay: Cytotoxicity against human L02 cells after 24 hrs by MTT assay; assay type: cell-based; conditions: L02, 24 h
Summary of the method: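 Normal human liver L02 cells were tested at multiple concentrations in an MTT assay. Output is the median cytotoxic concentration (CC50).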

[2] = test system: MCF7; assay: Cell cycle arrest in human MCF7 cells assessed as accumulation at G1 phase at 0.9 uM after 12 hrs by propidium iodide staining based flow cytometric method (reference value: 58.69 to 62.23%); assay type: functional
[3] = test system: MCF7; assay: Cell cycle arrest in human MCF7 cells assessed as accumulation at S phase at 0.6 uM after 8 hrs by propidium iodide staining based flow cytometric method (reference value: 29.55 to 32.22%); assay type: functional
[4] = test system: MCF7; assay: Cell cycle arrest in human MCF7 cells assessed as accumulation at G2/M phase at 0.6 uM after 8 hrs by propidium iodide staining based flow cytometric method (reference value: 7.59 to 9.58%); assay type: functional
[5] = test system: MCF7; assay: Cell cycle arrest in human MCF7 cells assessed as accumulation at S phase at 0.6 uM after 16 hrs by propidium iodide staining based flow cytometric method (reference value: 29.55 to 32.22%); assay type: functional
[6] = test system: MCF7; assay: Cell cycle arrest in human MCF7 cells assessed as accumulation at G2/M phase at 0.6 uM after 16 hrs by propidium iodide staining based flow cytometric method (reference value: 7.59 to 9.58%); assay type: functional
[7] = test system: MCF7; assay: Induction of apoptosis in human MCF7 cells assessed as late apoptotic cells at 2 uM after 24 hrs by Annexin-V-FITC/propidium iodide staining based flow cytometric method (reference value: 2 to 3.7%); assay type: functional
[8] = test system: MCF7; assay: Induction of apoptosis in human MCF7 cells assessed as early apoptotic cells at 8 uM after 24 hrs by Annexin-V-FITC/propidium iodide staining based flow cytometric method (reference value: 2.36 to 2.86%); assay type: functional
[9] = test system: MCF7; assay: Down regulation of cyclin B1 expression in human MCF7 cells at 0.5 to 2 uM after 24 hrs by Western blot analysis; assay type: functional, cell-based
[10] = species: Homo sapiens; assay: Induction of tubulin depolymerization in human MCF7 cells at 0.5 to 1 uM after 12 hrs by DAPI staining based confocal microscopic analysis; assay type: cell-based

SMILES: COc1cc([C@@H]2c3cc4c(cc3[C@H](OC(=O)CN3CCN(c5ccc(Cl)c(Cl)c5)CC3)[C@H]3COC(=O)[C@H]23)OCO4)cc(OC)c1OC
- IC50 [1]: > 100 µM
- Activity [2]: 8.32%
- Activity [3]: 26.13%
- Activity [4]: 44.13%
- Activity [5]: 5.92%
- Activity [6]: 85.57%
- Activity [7]: 6.11%
- Activity [8]: 14.7%
- Activity [9]: Active
- Activity [10]: Active
